Assay results: ChEMBL document CHEMBL4038284, “Synthesis of novel quinoline-based 4,5-dihydro-1H-pyrazoles as potential anticancer, antifungal, antibacterial and antiprotozoal agents” (Eur J Med Chem, 2017)
≈ marks a conversion by molar mass, not a printed value.

Tests used:
[1] = tested on: Klebsiella pneumoniae; assay: Antibacterial activity against ESBL positive Klebsiella pneumoniae ATCC 700603 after 24 hrs by resazurin dye based microdilution assay; format: functional; settings: Klebsiella pneumoniae, 700603, 24 h
In short: (§1)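 MIC taken as the lowest concentration giving visible inhibition and/or by resazurin (1 mg/mL). Gentamicin was the control. Run in duplicate, repeated at least three times.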

[2] = tested on: Klebsiella pneumoniae; assay: Antibacterial activity against carbapenemase positive Klebsiella pneumoniae BAA 1705 after 24 hrs by resazurin dye based microdilution assay; format: functional; settings: BAA 1705, 24 h; in short: as §1
[3] = tested on: Leishmania panamensis; assay: Antileshmanial activity against EpiR/GFP fused Leishmania panamensis MHOM/CO/87/UA140 intracellular amastigotes infected in human […] cells after 72 hrs by flow cytometric method; format: functional, cell-based; settings: MHOM/CO/87/UA140, 72 h
In short: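 PMA-treated U-937 cells (3 × 10^5 cells/mL) infected with stationary-phase GFP L. panamensis promastigotes (15:1), 3 h at 34 °C, then washed. After 24 h, compounds added at 50, 12.5, 3.125 and 0.78 µg/mL for 72 h at 37 °C. EC50 by Probit; triplicate, two experiments.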

[4] = tested on: Candida albicans; assay: Antifungal activity against Candida albicans ATCC 10231 incubated for 48 hrs under dark condition by broth microdilution method; format: functional; settings: ATCC 10231, 48 h
In short: (§2)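 CLSI M27-A3 broth microdilution in RPMI-1640, DMSO ≤1%, compounds at 250-0.98 µg/mL final. Inoculum 1-5 × 10^3 CFU/mL. Incubated 48 h at 30 °C in a moist dark chamber, read at OD405. MIC80 and MIC50 taken from % inhibition dose-response curves (mean ± SEM, triplicate). Amphotericin B was the positive control.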

[5] = tested on: Cryptococcus neoformans; assay: Antifungal activity against Cryptococcus neoformans ATCC 32264 incubated for 48 hrs under dark condition by broth microdilution method; format: functional; settings: ATCC 32264, 48 h; in short: as §2
[6] = tested on: Candida albicans; assay: Growth inhibition of Candida albicans ATCC 10231 at 250 ug/ml incubated for 48 hrs under dark condition by broth microdilution method relative to control; format: functional; settings: ATCC 10231, 48 h, read-out: GI
In short: (§3)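 CLSI M27-A3 broth microdilution in RPMI-1640, DMSO ≤1%. Inoculum 1-5 × 10^3 CFU/mL. Incubated 48 h at 30 °C, dark. % inhibition = 100 − (OD405 test − sterility control)/(OD405 growth control − sterility control), with growth and sterility control wells. Triplicate.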

[7] = tested on: Candida albicans; assay: Growth inhibition of Candida albicans ATCC 10231 at 125 ug/ml incubated for 48 hrs under dark condition by broth microdilution method relative to control; format: functional; settings: ATCC 10231, 48 h, read-out: GI; in short: as §3
[8] = tested on: Candida albicans; assay: Growth inhibition of Candida albicans ATCC 10231 at 62.5 ug/ml incubated for 48 hrs under dark condition by broth microdilution method relative to control; format: functional; settings: ATCC 10231, 48 h, read-out: GI; in short: as §3
[9] = tested on: Candida albicans; assay: Growth inhibition of Candida albicans ATCC 10231 at 31.25 ug/ml incubated for 48 hrs under dark condition by broth microdilution method relative to control; format: functional; settings: ATCC 10231, 48 h, read-out: GI; in short: as §3
[10] = tested on: Candida albicans; assay: Growth inhibition of Candida albicans ATCC 10231 at 15.62 ug/ml incubated for 48 hrs under dark condition by broth microdilution method relative to control; format: functional; settings: ATCC 10231, 48 h, read-out: GI; in short: as §3
[11] = tested on: Candida albicans; assay: Growth inhibition of Candida albicans ATCC 10231 at 7.8 ug/ml incubated for 48 hrs under dark condition by broth microdilution method relative to control; format: functional; settings: ATCC 10231, 48 h, read-out: GI; in short: as §3
[12] = tested on: Candida albicans; assay: Growth inhibition of Candida albicans ATCC 10231 at 3.4 ug/ml incubated for 48 hrs under dark condition by broth microdilution method relative to control; format: functional; settings: ATCC 10231, 48 h, read-out: GI
[13] = tested on: Cryptococcus neoformans; assay: Growth inhibition of Cryptococcus neoformans ATCC 32264 at 250 ug/ml incubated for 48 hrs under dark condition by broth microdilution method relative to control; format: functional; settings: ATCC 32264, 48 h, read-out: GI; in short: as §3
[14] = tested on: Cryptococcus neoformans; assay: Growth inhibition of Cryptococcus neoformans ATCC 32264 at 125 ug/ml incubated for 48 hrs under dark condition by broth microdilution method relative to control; format: functional; settings: ATCC 32264, 48 h, read-out: GI; in short: as §3
[15] = tested on: Cryptococcus neoformans; assay: Growth inhibition of Cryptococcus neoformans ATCC 32264 at 62.5 ug/ml incubated for 48 hrs under dark condition by broth microdilution method relative to control; format: functional; settings: ATCC 32264, 48 h, read-out: GI; in short: as §3
[16] = tested on: Cryptococcus neoformans; assay: Growth inhibition of Cryptococcus neoformans ATCC 32264 at 31.25 ug/ml incubated for 48 hrs under dark condition by broth microdilution method relative to control; format: functional; settings: ATCC 32264, 48 h, read-out: GI; in short: as §3
[17] = tested on: Cryptococcus neoformans; assay: Growth inhibition of Cryptococcus neoformans ATCC 32264 at 15.62 ug/ml incubated for 48 hrs under dark condition by broth microdilution method relative to control; format: functional; settings: ATCC 32264, 48 h, read-out: GI; in short: as §3
[18] = tested on: Cryptococcus neoformans; assay: Growth inhibition of Cryptococcus neoformans ATCC 32264 at 7.8 ug/ml incubated for 48 hrs under dark condition by broth microdilution method relative to control; format: functional; settings: ATCC 32264, 48 h, read-out: GI; in short: as §3
[19] = tested on: Cryptococcus neoformans; assay: Growth inhibition of Cryptococcus neoformans ATCC 32264 at 3.4 ug/ml incubated for 48 hrs under dark condition by broth microdilution method relative to control; format: functional; settings: ATCC 32264, 48 h, read-out: GI
[20] = tested on: Staphylococcus aureus; assay: Antibacterial activity against methicillin-sensitive Staphylococcus aureus ATCC 25923 after 24 hrs by resazurin dye based microdilution assay; format: functional; settings: ATCC 25923, 24 h; in short: as §1
[21] = tested on: Staphylococcus aureus; assay: Antibacterial activity against methicillin-resistant Staphylococcus aureus ATCC 43300 after 24 hrs by resazurin dye based microdilution assay; format: functional; settings: ATCC 43300, 24 h
In short: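 Broth microdilution in Mueller Hinton broth, inoculum 5 × 10^5 – 8 × 10^5. Compound stocks diluted in MHB with 5% DMSO and 0.1% Tween 80. Incubation 24 h at 35-37 °C. MIC is the lowest concentration with visible growth inhibition and/or by resazurin (1 mg/mL) read-out. Gentamicin as control. Run in duplicate, replicated at least three times.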

[22] = tested on: Staphylococcus aureus; assay: Antibacterial activity against vancomycin-intermediate Staphylococcus aureus after 24 hrs by resazurin dye based microdilution assay; format: functional; in short: as §1
[23] = tested on: Escherichia coli; assay: Antibacterial activity against Escherichia coli ATCC 25922 after 24 hrs by resazurin dye based microdilution assay; format: functional; settings: ATCC 25922, 24 h; in short: as §1
[24] = tested on: Pseudomonas aeruginosa; assay: Antibacterial activity against Pseudomonas aeruginosa ATCC 27853 after 24 hrs by resazurin dye based microdilution assay; format: functional; settings: ATCC 27853, 24 h; in short: as §1
[25] = tested on: Neisseria gonorrhoeae; assay: Antibacterial activity against beta lactamase positive Neisseria gonorrhoeae ATCC 31426 by oxidase test; format: functional
In short: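 Agar dilution MIC on GC agar with 1% isovitalex containing increasing compound concentrations. Plates inoculated with about 1×10^4 CFU (5 µL). MIC is the lowest concentration that inhibited growth, with growth confirmed by oxidase test. Run in duplicate, repeated at least three times.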

[26] = tested on: Plasmodium falciparum; assay: Antiplasmodial activity against chloroquine-sensitive Plasmodium falciparum 3D7 assessed as reduction in parasitic LDH activity after 48 hrs by Malstat reagent based […] method; format: functional; settings: 3D7, 48 h
In short: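 Unsynchronized P. falciparum 3D7 at 0.5% parasitemia and 1% hematocrit in RPMI with 3% Albumax II. Exposed to 100, 25, 6.25 and 1.56 µg/mL for 48 h at 37 °C under 90% N2/5% CO2/5% O2. After three freeze-thaw cycles, LDH measured with Malstat and NBT/PES, 1 h in the dark, read at 650 nm. IC50 by Probit; triplicate, ≥2 experiments.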

[27] = tested on: U-937; assay: Cytotoxicity against human U937 cells after 72 hrs by MTT assay; format: cell-based; settings: u-937, 72 h
In short: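 Exponentially growing U-937 at 1 × 10^5 cells/mL in RPMI-1640 with 10% FBS were exposed to 200, 50, 12.5 and 3.125 µg/mL for 72 h at 37 °C, 5% CO2. MTT for 3 h, stopped with isopropanol/SDS, formazan read at 570 nm, blank-corrected. LC50 by Probit from % viability against untreated cells. Triplicate, at least two independent experiments.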

[28] = tested on: Trypanosoma cruzi; assay: Antitrypanosomal activity against Trypanosoma cruzi Tulahuen intracellular amastigote harboring LacZ infected in human U937 cells after 72 hrs by CPRG/Nonidet reagent based spectrophotometric method; format: functional, cell-based; settings: U-937, 72 h
In short: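 U-937 cells at 2.5 × 10^5 cells/mL in RPMI-1640 with 10% serum and 0.1 µg/mL PMA were infected with β-galactosidase-transfected Tulahuen epimastigotes at 5 parasites per cell. Infected cells were exposed to 50, 12.5, 3.125 and 0.78 µg/mL for 72 h. CPRG (100 uM) and 0.1% Nonidet P-40 were added for 3 h, read at 570 nm. EC50 by Probit. Triplicate, at least two experiments; benznidazole as reference.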

Compound	MIC [1] [µg/mL]	MIC [2] [µg/mL]	EC50 [3] [µg/mL]	MIC50 [4] [µg/mL]	MIC80 [4] [µg/mL]	MIC50 [5] [µg/mL]	MIC80 [5] [µg/mL]	inhibition of growth at 250 µg/mL [6] [%]	inhibition of growth at 125 µg/mL [7] [%]	inhibition of growth at 62.5 µg/mL [8] [%]	inhibition of growth at 31.25 µg/mL [9] [%]	inhibition of growth at 250 µg/mL [13] [%]	inhibition of growth at 125 µg/mL [14] [%]	inhibition of growth at 62.5 µg/mL [15] [%]	inhibition of growth at 31.25 µg/mL [16] [%]	inhibition of growth at 15.62 µg/mL [17] [%]	inhibition of growth at 7.8 µg/mL [18] [%]	inhibition of growth at 3.4 µg/mL [19] [%]	LC50 [27] [µg/mL]	EC50 [28] [µg/mL]	other results
Cc1ccc(C2=NN(c3ccccc3)C(c3cccc(Nc4ccnc5cc(Cl)ccc45)c3)C2)cc1 (stereo not given)	> 1000	> 1000	1.83 (≈ 3.74 µM)	≥ 250	≥ 250	≥ 250	≥ 250	28.3	22.9	13.1	12	31.5	7.45	4.01	1.72	0.86	0	0	1.4 (≈ 2.86 µM)	1.09 (≈ 2.23 µM)	inhibition of growth at 15.62 µg/mL [10]: 7.89%; inhibition of growth at 7.8 µg/mL [11]: 2.53%; inhibition of growth at 3.4 µg/mL [12]: 2.29%; MIC [20]: > 1000 µg/mL; MIC [21]: > 1000 µg/mL; MIC [22]: > 1000 µg/mL; MIC [23]: > 1000 µg/mL; MIC [24]: > 1000 µg/mL; MIC [25]: > 1000 µg/mL; EC50 [26]: 13.5 µg/mL (≈ 27.7 µM)
O=C(Cn1ccnc1[N+](=O)[O-])NCc1ccccc1 [BENZNIDAZOLE]	–	–	–	–	–	–	–	–	–	–	–	–	–	–	–	–	–	–	180 (≈ 692 µM)	10.7 (≈ 41.1 µM)	–
Cc1ccc(C(=O)/C=C/c2cccc(Nc3ccnc4cc(Cl)ccc34)c2)cc1	> 1000	> 1000	1.2 (≈ 3.01 µM)	125 (≈ 313 µM)	≥ 250	7.8 (≈ 19.6 µM)	15.6 (≈ 39.2 µM)	63.6	53.1	45.4	39.6	100	100	100	100	93.7	71.8	41.4	2 (≈ 5.01 µM)	> 1	inhibition of growth at 15.62 µg/mL [10]: 36.6%; inhibition of growth at 7.8 µg/mL [11]: 30.6%; inhibition of growth at 3.4 µg/mL [12]: 27.2%; MIC [20]: > 1000 µg/mL; MIC [21]: > 1000 µg/mL; MIC [22]: > 1000 µg/mL; MIC [23]: > 1000 µg/mL; MIC [24]: > 1000 µg/mL; MIC [25]: > 1000 µg/mL; EC50 [26]: 10.3 µg/mL (≈ 25.7 µM)
C[C@@H]1[C@H](O)[C@@H](C)/C=C/C=C/C=C/C=C/C=C/C=C/C=C/[C@H](O[C@@H]2O[C@H](C)[C@@H](O)[C@H](N)[C@@H]2O)C[C@@H]2O[C@](O)(C[C@@H](O)C[C@@H](O)[C@H](O)CC[C@@H](O)C[C@@H](O)CC(=O)O[C@H]1C)C[C@H](O)[C@H]2C(=O)O [AMPHOTERICIN B]	–	–	–	–	–	–	–	–	–	–	–	100	100	100	100	100	100	100	36 (≈ 39 µM)	–	–
